{
  "source": "ChEMBL document CHEMBL4406918",
  "about": "“Inhibitory Effects of Multivalent Polypeptides on the Proliferation and Metastasis of Breast Cancer Cells” (ACS Med Chem Lett, 2019)",
  "key": {"4T1 [1]": {"test_system": "4T1", "assay": "Antiinvasive activity in mouse 4T1 cells assessed as inhibition of cell invasion at 0.2 mM incubated for 24 hrs by crystal violet staining based matrigel invasion assay relative to control", "type": "functional", "conditions": "4T1, 24 h", "in_short": "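4T1 cells, Matrigel-coated Transwell invasion with 0.2 mM compound. Invasion rate comes from counting cells on the underside of the Matrigel-coated porous membrane, relative to untreated control. Mean ± SD, n = 3.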"}, "4T1 [2]": {"test_system": "4T1", "assay": "Induction of cell cycle arrest in mouse 4T1 cells assessed as accumulation at G2/M phase at 0.4 mM incubated for 24 hrs by PI staining based flow cytometric analysis (reference value: 19.82%)", "type": "functional"}, "4T1 [3]": {"test_system": "4T1", "assay": "Induction of apoptosis in mouse 4T1 cells at 0.8 mM incubated for 24 hrs by PI staining based inverted microscopic method", "type": "functional, cell-based", "in_short": "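Live–dead staining of 4T1 cells after 24 h exposure, with PI uptake imaged microscopically. A higher 0.8 mM dose was also tested.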"}, "4T1 [4]": {"test_system": "4T1", "assay": "Induction of apoptosis in mouse 4T1 cells assessed as early apoptotic cells at 0.4 mM incubated for 24 hrs by Annexin V-FITC/PI based FACS analysis (reference value: 0.76%)", "type": "functional"}, "[5]": {"assay": "Toxicity in BALB/c mouse xenografted with mouse 4T1 cells assessed as induction of morphological lesions in heart at 10 mg/kg administered intratumorally and measured after 24 days by H and E staining based inverted optical microscopic method", "type": "organism-based", "conditions": "in vivo, other, 576 h"}, "4T1 [6]": {"test_system": "4T1", "assay": "Induction of cell cycle arrest in mouse 4T1 cells assessed as accumulation at G0/G1 phase at 0.4 mM incubated for 24 hrs by PI staining based flow cytometric analysis (reference value: 37.78%)", "type": "functional"}, "[7]": {"assay": "Toxicity in BALB/c mouse xenografted with mouse 4T1 cells assessed as change in blood urea nitrogen level at 10 mg/kg administered intratumorally and measured after 24 days", "type": "organism-based", "conditions": "in vivo, other, 576 h"}, "4T1 [8]": {"test_system": "4T1", "assay": "Induction of apoptosis in mouse 4T1 cells assessed as late apoptotic cells at 0.4 mM incubated for 24 hrs by Annexin V-FITC/PI based FACS analysis (reference value: 6.62%)", "type": "functional"}, "[9]": {"assay": "Stability in fetal bovine serum assessed as drug degradation measured for 4 hrs by RP-HPLC analysis", "type": "ADME, cell-free, Bos taurus", "conditions": "cattle, read-out: Drug degradation", "in_short": "(§1)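 Peptides incubated in serum for up to 12 h. Degradation is followed as the percentage of intact YSL remaining at time points including 4 and 12 h.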"}, "[10]": {"assay": "Toxicity in BALB/c mouse xenografted with mouse 4T1 cells assessed as change in serum creatinine level at 10 mg/kg administered intratumorally and measured after 24 days", "type": "organism-based", "conditions": "in vivo, other, 576 h"}, "4T1 [11]": {"test_system": "4T1", "assay": "Antitumour activity against mouse 4T1 cells xenografted in BALB/c mouse assessed as increase in damage of tumor tissue at 10 mg/kg administered intratumorally and measured after 24 days by H and E staining based inverted optical microscopic method", "type": "functional, organism-based", "in_short": "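Tumours from 4T1-bearing BALB/c mice given 6 doses of 10 mg/kg (saline control) were sectioned and stained with H&E, plus CD31, Ki-67 and TUNEL.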"}, "4T1 [12]": {"test_system": "4T1", "assay": "Inhibition of metastasis in mouse 4T1 cells assessed as disruption in F-actin arrangement at 0.2 mM incubated for 24 hrs by Hoechst 33342 staining based confocal laser scanning microscopic method", "type": "functional, cell-based", "in_short": "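After 24 h at 0.2 mM, 4T1 cells were stained for F-actin with Alexa Fluor 488 phalloidin and for nuclei with Hoechst 33342, then imaged by fluorescence for cytoskeletal arrangement and cell morphology.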"}, "4T1 [13]": {"test_system": "4T1", "assay": "Inhibition of cell migration in mouse 4T1 cells assessed as wound closure rate at 0.2 mM measured up to 36 hrs by inverted optical microscopic method based wound healing assay (reference value: 82%)", "type": "functional", "design": "scale not given: the % may be the effect or the level left"}, "4T1 [14]": {"test_system": "4T1", "assay": "Antiproliferative activity against mouse 4T1 cells assessed as cell death at 0.2 mM incubated for 24 hrs by MTT assay relative to control", "type": "functional", "in_short": "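Mouse 4T1 breast cancer cells exposed for 24 h (doses include 0.1 and 0.2 mM), then read by MTT for viability or cell death. Mean ± SD, n = 6.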"}, "4T1 [15]": {"test_system": "4T1", "assay": "Antitumour activity against mouse 4T1 cells xenografted in BALB/c mouse assessed as reduction in size of lung tumor metastatic nodules at 10 mg/kg administered intratumorally and measured after 24 days by H and E staining based inverted optical microscopic method", "type": "functional, organism-based", "in_short": "(§2)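 After 6 doses of 10 mg/kg to 4T1 tumour-bearing BALB/c mice (saline control), lungs were photographed whole and examined histopathologically for the number and size of metastatic nodules.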"}, "4T1 [16]": {"test_system": "4T1", "assay": "Induction of apoptosis in mouse 4T1 cells assessed as necrotic cells at 0.4 mM incubated for 24 hrs by Annexin V-FITC/PI based FACS analysis (reference value: 0.47%)", "type": "functional"}, "4T1 [17]": {"test_system": "4T1", "assay": "Antitumour activity against mouse 4T1 cells xenografted in BALB/c mouse assessed as inhibition in tumor growth at 10 mg/kg administered intratumorally and measured every 3 days for 24 days", "type": "functional, organism-based", "in_short": "(§3)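 BALB/c mice bearing subcutaneous 4T1 tumours received 6 doses of 10 mg/kg, with equal YSL-monomer molar amounts across compounds and saline as control. Tumour volume growth curves and body weights were tracked. Mean ± SD, n = 5.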"}, "4T1 [18]": {"test_system": "4T1", "assay": "Induction of cell cycle arrest in mouse 4T1 cells assessed as accumulation at S phase at 0.4 mM incubated for 24 hrs by PI staining based flow cytometric analysis (Rvb =42.35%)", "type": "functional"}, "4T1 [19]": {"test_system": "4T1", "assay": "Antitumour activity against mouse 4T1 cells xenografted in BALB/c mouse assessed as reduction in number of lung tumor metastatic nodules at 10 mg/kg administered intratumorally and measured after 24 days by H and E staining based inverted optical microscopic method", "type": "functional, organism-based", "in_short": "as §2"}, "4T1 [20]": {"test_system": "4T1", "assay": "Antiproliferative activity against mouse 4T1 cells at 0.1 mM incubated for 24 hrs by MTT assay", "type": "functional, cell-based"}, "[21]": {"assay": "Toxicity in BALB/c mouse xenografted with mouse 4T1 cells assessed as change in body weight at 10 mg/kg administered intratumorally and measured after 24 days", "type": "organism-based", "conditions": "in vivo, other, 576 h", "in_short": "as §3"}, "[22]": {"assay": "Toxicity in BALB/c mouse xenografted with mouse 4T1 cells assessed as induction of morphological lesions in liver at 10 mg/kg administered intratumorally and measured after 24 days by H and E staining based inverted optical microscopic method", "type": "organism-based", "conditions": "in vivo, other, 576 h"}, "[23]": {"assay": "Toxicity in BALB/c mouse xenografted with mouse 4T1 cells assessed as induction of morphological lesions in kidney at 10 mg/kg administered intratumorally and measured after 24 days by H and E staining based inverted optical microscopic method", "type": "organism-based", "conditions": "in vivo, other, 576 h"}, "4T1 [24]": {"test_system": "4T1", "assay": "Inhibition of cell migration in mouse 4T1 cells assessed as migration frequency at 0.2 mM incubated for 24 hrs by crystal violet staining based transwell assay relative to control", "type": "functional", "design": "scale not given: the % may be the effect or the level left", "in_short": "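4T1 cells, Transwell migration with 24 h exposure to 0.2 mM. Migration rate comes from counting cells on the bottom of the porous membrane. Mean ± SD, n = 3.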"}, "Erythrocyte": {"test_system": "Erythrocyte", "assay": "Hemolytic activity in BALB/c mouse RBC at 3.2 mM incubated for 2 hrs by UV-Vis spectrophotometric analysis", "type": "ADME, cell-based", "conditions": "3200 µM", "in_short": "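Hemolysis assay on red blood cells with dendrimers up to 3.2 mM. Result is expressed as hemolysis rate, with under 5% taken as acceptable.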"}, "4T1 [25]": {"test_system": "4T1", "assay": "Induction of apoptosis in mouse 4T1 cells assessed as viable cells at 0.4 mM incubated for 24 hrs by Annexin V-FITC/PI based FACS analysis (reference value: 92.2%)", "type": "functional", "conditions": "4T1, 24 h, read-out: Activity"}, "[26]": {"assay": "Toxicity in BALB/c mouse xenografted with mouse 4T1 cells assessed as induction of morphological lesions in spleen at 10 mg/kg administered intratumorally and measured after 24 days by H and E staining based inverted optical microscopic method", "type": "organism-based", "conditions": "in vivo, other, 576 h"}, "[27]": {"assay": "Stability in fetal bovine serum assessed as drug degradation measured for 12 hrs by RP-HPLC analysis", "type": "ADME, cell-free, Bos taurus", "conditions": "cattle, read-out: Drug degradation", "in_short": "as §1"}},
  "note": "The source made the active and inactive calls. The calls are words filed in the database; no cut-off is given here. Where a SMILES comes first, the peptide text is derived from it.",
  "data": [
    {"compound": "COC(=O)[C@H](CC(C)C)NC(=O)[C@H](CO)NC(=O)[C@@H](N)Cc1ccc(O)cc1", "note": "(H-Tyr-Ser-Leu-OMe)", "values": [
      {"measurement": "inhibition at 200 µM", "setting": "4T1 [1]", "result": 92, "unit": "%"},
      {"measurement": "Activity", "setting": "4T1 [2]", "result": 48.48, "unit": "%"},
      {"measurement": "Activity", "setting": "4T1 [3]", "result": "Active"},
      {"measurement": "Activity", "setting": "4T1 [4]", "result": 0.88, "unit": "%"},
      {"measurement": "Activity", "setting": "[5]", "result": "Non-Toxic"},
      {"measurement": "Activity", "setting": "4T1 [6]", "result": 37.41, "unit": "%"},
      {"measurement": "Activity", "setting": "[7]", "result": "Non-Toxic"},
      {"measurement": "Activity", "setting": "4T1 [8]", "result": 10.3, "unit": "%"},
      {"measurement": "metabolised at 4 h", "setting": "[9]", "result": 60, "unit": "%"},
      {"measurement": "Activity", "setting": "[10]", "result": "Non-Toxic"},
      {"measurement": "Activity", "setting": "4T1 [11]", "result": "Active"},
      {"measurement": "F-actin disruption (qualitative)", "setting": "4T1 [12]", "result": "Active"},
      {"measurement": "Activity", "setting": "4T1 [13]", "result": 80, "unit": "%"},
      {"measurement": "Activity", "setting": "4T1 [14]", "result": 2, "unit": "%"},
      {"measurement": "Activity", "setting": "4T1 [15]", "result": "Active"},
      {"measurement": "Activity", "setting": "4T1 [16]", "result": 1.23, "unit": "%"},
      {"measurement": "Activity", "setting": "4T1 [17]", "result": "Active"},
      {"measurement": "Activity", "setting": "4T1 [18]", "result": 42.35, "unit": "%"},
      {"measurement": "Activity", "setting": "4T1 [19]", "result": "Active"},
      {"measurement": "Activity", "setting": "4T1 [20]", "result": "inactive"},
      {"measurement": "Activity", "setting": "[21]", "result": "Non-Toxic"},
      {"measurement": "Activity", "setting": "[22]", "result": "Non-Toxic"},
      {"measurement": "Activity", "setting": "[23]", "result": "Non-Toxic"},
      {"measurement": "Activity", "setting": "4T1 [24]", "result": 82, "unit": "%"},
      {"measurement": "Activity", "setting": "Erythrocyte", "result": "Non-Toxic"},
      {"measurement": "viability at 400 µM", "setting": "4T1 [25]", "result": 87.6, "unit": "%"},
      {"measurement": "Activity", "setting": "[26]", "result": "Non-Toxic"},
      {"measurement": "metabolised at 12 h", "setting": "[27]", "result": 100, "unit": "%"}
    ]}
  ]
}
